What all share (format): functional, Cercopithecidae
The nature of test [1]: Time from injection to 95% recovery of the twitch response at the ED95 dose in male Rhesus monkey. The gist of the method:
(§1)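 Anesthetized, ventilated male rhesus monkeys received sequential iv bolus doses with extensor digitorum twitch recorded. Onset is injection to peak twitch inhibition. Duration is injection to 95% twitch recovery. Values at the ED95 were read from plots of onset or duration vs dose. Means ± SE across animals.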

Test [2] is described as follows: Dose required for 95% suppression of the twitch response at the extensor digitorum in male Rhesus monkey. The gist of the method:
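Adult male rhesus monkeys (8–15 kg) under ketamine (5 mg/kg i.m.) and pentobarbital (2–5 mg/kg iv) induction, then N2O 60%/O2 40%/halothane 0.5–1%, ventilated, core temperature 37–38 °C. Twitch of extensor digitorum was recorded after ≥20 min stable baseline. Sequential iv bolus doses from 0.03 to 6.4 mg/kg. Per-animal ED95 came from log-probability regression of dose vs % block. Other lines give the single dose tested with its % block.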

Test [3] in a line: Time from injection to peak inhibition of twitch response at the ED95 dose in male Rhesus monkey. The gist of the method: as §1
Test [4] in a line: Selectivity index is changes in heart rate(cv dose) to the suppression of twitch response (ED95) in male Rhesus monkey. The gist of the method:
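Same anesthetized male rhesus preparation, with blood pressure, heart rate and EKG recorded alongside twitch during sequential iv doses up to 6.4 mg/kg. Cardiovascular threshold dose is the dose giving ≥10% change in heart rate or mean arterial pressure. Index = mean threshold dose / mean ED95 (extensor digitorum).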

Where [5] appears, read: Cercopithecidae, read-out: ED95.

Structures are written as SMILES.

Turning to `COc1cc2c(cc1OC)[C@H](c1cc(OC)c(OC)c(OC)c1)[N@@+](C)(CCCOC(=O)C(F)(F)CC(=O)OCCC[N@+]1(C)CCc3cc(OC)c(OC)cc3[C@H]1Cc1cc(OC)c(OC)c(OC)c1)CC2.[Cl-].[Cl-]`, the Duration in test [1] is recorded as 4.9 min. For the same compound, in test [2] (setting [5]), the ED95 turned out to be 0.39 mg/kg. The Onset in test [3] is recorded as 26 s.

Regarding `COc1cc2c(cc1OC)[C@H](c1cc(OC)c(OC)c(OC)c1)[N@@+](C)(CCCOC(=O)CCCCCCC(=O)OCCC[N@+]1(C)CCc3cc(OC)c(OC)cc3[C@H]1Cc1cc(OC)c(OC)c(OC)c1)CC2.[Cl-].[Cl-]`, the Duration in test [1] turned out to be 10.9 min. For the same compound, in test [2] (setting [5]), the ED95 was 0.067 mg/kg. This compound registered an Onset in test [3] of 117 s. This compound also yielded a Selectivity index in test [4] of 12.

On to `COc1cc2c(cc1OC)[C@H](c1cc(OC)c(OC)c(OC)c1)[N@@+](C)(CCCOC(=O)CC(F)(F)C(=O)OCCC[N@+]1(C)CCc3cc(OC)c(OC)c(OC)c3[C@H]1Cc1cc(OC)c(OC)c(OC)c1)CC2.[Cl-].[Cl-]`, for which the Duration in test [1] came out at 14 min. The ED95 in test [2] (setting [5]) stood at 0.04 mg/kg. For the same compound, in test [3], the Onset was determined as 217 s. Moreover, the Selectivity index in test [4] came to 60.

In test [1], `COc1ccc([C@@H]2c3cc(OC)c(OC)cc3CC[N@@+]2(C)CCCOC(=O)CC(F)(F)C(=O)OCCC[N@+]2(C)CCc3cc(OC)c(OC)cc3[C@H]2Cc2cc(OC)c(OC)c(OC)c2)cc1OC.[Cl-].[Cl-]` came in with a Duration of 3.9 min. The ED95 in test [2] (setting [5]) was found to be 0.06 mg/kg. For the same compound, the Onset in test [3] was determined as 55 s.

In turn, `COc1cc2c(cc1OC)[C@H](c1cc(OC)c(OC)c(OC)c1)[N@@+](C)(CCCOC(=O)CCCCC(=O)OCCC[N@+]1(C)CCc3cc(OC)c(OC)cc3[C@H]1Cc1cc(OC)c(OC)c(OC)c1)CC2.[Cl-].[Cl-]` gave a Duration in test [1] of 13 min. In test [2] (setting [5]), the ED95 stood at 0.136 mg/kg. The Onset in test [3] came to 75 s.

`COc1ccc([C@H]2c3cc(OC)c(OC)cc3CC[N@+]2(C)CCCOC(=O)/C=C(\Cl)C(=O)OCCC[N@+]2(C)CCc3cc(OC)c(OC)cc3[C@H]2Cc2cc(OC)c(OC)c(OC)c2)cc1.[Cl-].[Cl-]` gave a Duration in test [1] of 7.4 min. For the same compound, in test [2] (setting [5]), the ED95 worked out at 0.136 mg/kg. Besides, the Onset in test [3] is reported as 69 s. Also, the Selectivity index in test [4] is 6.

As to `COc1cc2c(cc1OC)[C@H](c1cc(OC)c(OC)c(OC)c1)[N@@+](C)(CCCOC(=O)/C=C(\Cl)C(=O)OCCC[N@@+]1(C)CCc3cc(OC)c(OC)cc3[C@@H]1c1cc(OC)c(OC)c(OC)c1)CC2.[Cl-].[Cl-]`, the Selectivity index in test [4] stood at 1.5.

With `COc1cc2c(cc1OC)[C@@H](c1cc(OC)c(OC)c(OC)c1)[N@+](C)(CCCOC(=O)/C=C(\Cl)C(=O)OCCC[N@+]1(C)CCc3cc(OC)c(OC)c(OC)c3[C@H]1Cc1cc(OC)c(OC)c(OC)c1)CC2`, the Duration in test [1] came to 10 min. In addition, the ED95 in test [2] (setting [5]) was 0.067 mg/kg. In addition, the Onset in test [3] is recorded as 57 s. Also, the Selectivity index in test [4] was determined as 24.

As to `COc1cc2c(cc1OC)[C@H](c1cc(OC)c(OC)c(OC)c1)[N@@+](C)(CCCOC(=O)/C=C(\Cl)C(=O)OCCC[N@+]13CCc4cc(OC)c(OC)c(OC)c4[C@H]1Cc1cc(OC)c(OC)c(OC)c1C3)CC2.[Cl-].[Cl-]`, the Duration in test [1] amounted to 4.5 min. Moreover, the ED95 in test [2] (setting [5]) was determined as 0.8 mg/kg. Besides, the Onset in test [3] is on record as 28 s.

Turning to `COc1cc2c(cc1OC)C(c1cc(OC)c(OC)c(OC)c1)[N@+](C)(CCCOC(=O)/C=C/C(=O)OCCC[N@+]1(C)CCc3cc(OC)c(OC)cc3[C@H]1c1cc(OC)c(OC)c(OC)c1)CC2.[Cl-].[Cl-]` (stereo not given in full), in test [1], the Duration was 25.5 min. The ED95 in test [2] (setting [5]) came to 1.55 mg/kg. In addition, in test [3], the Onset came to 114 s. In test [4], the Selectivity index was 0.65.

With `COc1cc(CC2c3cc4c(cc3CC[N@@+]2(C)CCCOC(=O)/C(Cl)=C/C(=O)OCCC[N@+]2(C)CCc3cc5c(cc3[C@H]2Cc2cc(OC)c(OC)c(OC)c2)OCO5)OCO4)cc(OC)c1OC.[Cl-].[Cl-]` (stereo not given in full), the Duration in test [1] is listed as 2.4 min. In addition, in test [2] (setting [5]), the ED95 is 0.62 mg/kg. The Onset in test [3] turned out to be 27 s. The same compound displayed a Selectivity index in test [4] of 1.3.

Consider `COc1cc2c(cc1OC)[C@H](c1cc(OC)c(OC)c(OC)c1)[N@@+](C)(CCCOC(=O)/C=C(\F)C(=O)OCCC[N@+]1(C)CCc3cc(OC)c(OC)c(OC)c3[C@H]1Cc1cc(OC)c(OC)c(OC)c1)CC2.[Cl-].[Cl-]`, for which the Duration in test [1] came out at 10 min. Moreover, the ED95 in test [2] (setting [5]) is 0.077 mg/kg. Also, the Onset in test [3] is 85 s. The compound further displayed a Selectivity index in test [4] of 21.

Compound `COc1cc2c(cc1OC)[C@@H](c1cc(OC)c(OC)c(OC)c1)[N@+](C)(CCCOC(=O)/C(Cl)=C/C(=O)OCCC[N@+]1(C)CCc3cc(OC)c(OC)cc3[C@H]1Cc1cc(OC)c(OC)c(OC)c1)CC2.[Cl-].[Cl-]` returned a Duration in test [1] of 3.7 min.

Consider `COc1cc2c(cc1OC)C(c1cc(OC)c(OC)c(OC)c1)[N@+](C)(CCCOC(=O)/C(Cl)=C/C(=O)OCCC[N@+]1(C)CCc3cc(OC)c(OC)cc3[C@H]1c1cc(OC)c(OC)c(OC)c1)CC2.[Cl-].[Cl-]` (stereo not given in full), for which, in test [1], the Duration amounted to 5.1 min. In addition, the ED95 in test [2] (setting [5]) stood at 1.79 mg/kg. The same compound displayed an Onset in test [3] of 46 s. This compound showed a Selectivity index in test [4] of 3.6.

In test [1], `COc1cc2c(cc1OC)[C@H](c1cc(OC)c(OC)c(OC)c1)[N@@+](C)(CCCOC(=O)/C=C(\F)C(=O)OCCC[N@+]1(C)CCc3cc(OC)c(OC)cc3[C@H]1Cc1cc(OC)c(OC)c(OC)c1)CC2.[Cl-].[Cl-]` showed a Duration of 4.4 min. For the same compound, the ED95 in test [2] (setting [5]) is 0.137 mg/kg. This compound also gave an Onset in test [3] of 66 s. For the same compound, in test [4], the Selectivity index was found to be 37.

`COc1cc2c(cc1OC)[C@@H](Cc1cc(OC)c(OC)c(OC)c1)[N@+](C)(CCCOC(=O)/C(Cl)=C/C(=O)OCCC[N@+]13CCc4cc(OC)c(OC)cc4[C@H]1c1cc(OC)c(OC)cc1CC3)CC2.[Cl-].[Cl-]` came in with a Duration in test [1] of 5.2 min. Besides, in test [2] (setting [5]), the ED95 was 0.078 mg/kg. Further, in test [3], the Onset was 94 s. The Selectivity index in test [4] came to 5.

For the compound `COc1cc2c(cc1OC)[C@H](c1cc(OC)c(OC)c(OC)c1)[N@@+](C)(CCCOC(=O)CCCCCCCCC(=O)OCCC[N@+]1(C)CCc3cc(OC)c(OC)cc3[C@H]1Cc1cc(OC)c(OC)c(OC)c1)CC2.[Cl-].[Cl-]`, in test [1], the Duration came to 13.5 min. In test [2] (setting [5]), the ED95 was determined as 0.2 mg/kg. Also, in test [3], the Onset stood at 110 s.

As for `COc1cc2c(cc1OC)[C@H](c1cc(OC)c(OC)c(OC)c1)N(CCCOC(=O)/C=C(\Cl)C(=O)OCCC[N@+]1(C)CCc3cc(OC)c(OC)cc3[C@H]1Cc1cc(OC)c(OC)c(OC)c1)CC2.Cl.[Cl-]`, the Duration in test [1] worked out at 5.4 min. The ED95 in test [2] (setting [5]) was determined as 0.87 mg/kg. The compound further came in with an Onset in test [3] of 38 s.

In test [4], `COc1cc2c(cc1OC)[C@@H](Cc1cc(OC)c(OC)c(OC)c1)[N+](C)(CCCOC(=O)CC/C=C/CCC(=O)OCCC[N+]1(C)CCc3cc(OC)c(OC)cc3[C@H]1Cc1cc(OC)c(OC)c(OC)c1)CC2.[Cl-].[Cl-]` (stereo not given in full) [MIVACURIUM CHLORIDE] came in with a Selectivity index of 24.

In test [1], `COc1cc2c(cc1OC)[C@@H](c1cc(OC)c(OC)c(OC)c1)[N@+](C)(CCCOC(=O)/C=C(\Cl)C(=O)OCCC[N@+]1(C)CCc3cc(OC)c(OC)c(OC)c3[C@H]1Cc1cc(OC)c(OC)c(OC)c1)CC2.[Cl-].[Cl-]` registered a Duration of 9.9 min. The ED95 in test [2] (setting [5]) was 0.053 mg/kg. Moreover, the Onset in test [3] was determined as 113 s. In addition, in test [4], the Selectivity index was 15.

In test [1], `COc1cc2c(cc1OC)[C@H](c1cc(OC)c(OC)c(OC)c1)[N@@+](C)(CCCOC(=O)CCC(F)(F)C(=O)OCCC[N@+]1(C)CCc3cc(OC)c(OC)cc3[C@H]1Cc1cc(OC)c(OC)c(OC)c1)CC2.[Cl-].[Cl-]` showed a Duration of 5.7 min. Moreover, in test [2] (setting [5]), the ED95 is 0.22 mg/kg. For the same compound, the Onset in test [3] is 48 s.

In test [1], `COc1cc2c(cc1OC)[C@H](c1cc(OC)c(OC)c(OC)c1)[N@@+](C)(CCCOC(=O)CCCCCCCC(=O)OCCC[N@+]1(C)CCc3cc(OC)c(OC)cc3[C@H]1Cc1cc(OC)c(OC)c(OC)c1)CC2.[Cl-].[Cl-]` came in with a Duration of 9.7 min. Besides, the ED95 in test [2] (setting [5]) is 0.17 mg/kg. Also, the Onset in test [3] came to 79 s. Also, the Selectivity index in test [4] worked out at 19.

`COc1cc2c(cc1OC)[C@H](c1cc(OC)c(OC)c(OC)c1)[N@@+](C)(CCCOC(=O)/C=C(\Cl)C(=O)OCCC[N@+]1(C)CCc3cc(OC)c(OC)cc3[C@H]1Cc1cc(OC)c(OC)c(OC)c1)CC2.[Cl-].[Cl-]` (stereo in doubt; 24a) [GANTACURIUM CHLORIDE]: the ED95 in test [2] was 0.063 mg/kg. In addition, the Selectivity index in test [4] amounted to 57.

`COc1cc2c(cc1OC)[C@H](c1ccc(F)c(F)c1)[N@@+](C)(CCCOC(=O)/C=C(\Cl)C(=O)OCCC[N@+]1(C)CCc3cc(OC)c(OC)cc3[C@H]1Cc1cc(OC)c(OC)c(OC)c1)CC2.[Cl-].[Cl-]` showed a Duration in test [1] of 4.7 min. Also, in test [2] (setting [5]), the ED95 is 0.09 mg/kg. The Onset in test [3] came out at 72 s. The Selectivity index in test [4] worked out at 18.

In turn, `COc1cc2c(cc1OC)[C@H](c1cc(OC)c(OC)c(OC)c1)[N@@+](C)(CCCOC(=O)/C=C(\Cl)C(=O)OCCC[N@+]1(C)CCc3cc(OC)c(OC)cc3[C@H]1Cc1cc(OC)c(OC)c(OC)c1)CC2.[Cl-].[Cl-]` (stereo in doubt; 24a/24b) [GANTACURIUM CHLORIDE] yielded an ED95 in test [2] of 0.163 mg/kg. The compound also registered a Selectivity index in test [4] of 27.

For the origin of these results see ChEMBL document CHEMBL1145796, “Neuromuscular blocking activity and therapeutic potential of mixed-tetrahydroisoquinolinium halofumarates and halosuccinates in rhesus monkeys” (2003).
